From ChEMBL document CHEMBL4033795, “Design, Synthesis, and Structure-Activity Relationship Study of 2-Oxo-3,4-dihydropyrimido[4,5- d]pyrimidines as New Colony Stimulating Factor 1 Receptor (CSF1R) Kinase Inhibitors” (J Med Chem, 2018)

Legend:
[1] = target: Macrophage colony-stimulating factor 1 receptor (Homo sapiens, UniProt P07333); assay: Inhibition of recombinant human His-tagged CSF1R cytoplasmic domain (538 to 910 residues) expressed in baculovirus using tyr4 peptide as substrate after 1 hr by FRET-based Z'-Lyte assay
Method in brief: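 Z′-Lyte FRET assay with CSF1R or EGFR and 2 μM Tyr4 peptide substrate in 1× kinase buffer. ATP was supplied as a 100 μM solution, a stock and not the final concentration. Compounds were 3-fold serially diluted in DMSO. Reaction ran 1 h at room temperature, followed by 1 h development and a stop reagent. Phospho-peptide, no-ATP and DMSO controls were included. IC50 by curve fitting; mean of at least three independent experiments.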

[2] = target: Epidermal growth factor receptor (Homo sapiens, UniProt P00533); assay: Inhibition of recombinant human wild type GST-tagged EGFR cytoplasmic domain (668 to 1210 residues) expressed in baculovirus using tyr4 peptide as substrate after 1 hr by FRET-based Z'-Lyte assay
Chain of Epidermal growth factor receptor (P00533 whole entry, the tested form may be a part): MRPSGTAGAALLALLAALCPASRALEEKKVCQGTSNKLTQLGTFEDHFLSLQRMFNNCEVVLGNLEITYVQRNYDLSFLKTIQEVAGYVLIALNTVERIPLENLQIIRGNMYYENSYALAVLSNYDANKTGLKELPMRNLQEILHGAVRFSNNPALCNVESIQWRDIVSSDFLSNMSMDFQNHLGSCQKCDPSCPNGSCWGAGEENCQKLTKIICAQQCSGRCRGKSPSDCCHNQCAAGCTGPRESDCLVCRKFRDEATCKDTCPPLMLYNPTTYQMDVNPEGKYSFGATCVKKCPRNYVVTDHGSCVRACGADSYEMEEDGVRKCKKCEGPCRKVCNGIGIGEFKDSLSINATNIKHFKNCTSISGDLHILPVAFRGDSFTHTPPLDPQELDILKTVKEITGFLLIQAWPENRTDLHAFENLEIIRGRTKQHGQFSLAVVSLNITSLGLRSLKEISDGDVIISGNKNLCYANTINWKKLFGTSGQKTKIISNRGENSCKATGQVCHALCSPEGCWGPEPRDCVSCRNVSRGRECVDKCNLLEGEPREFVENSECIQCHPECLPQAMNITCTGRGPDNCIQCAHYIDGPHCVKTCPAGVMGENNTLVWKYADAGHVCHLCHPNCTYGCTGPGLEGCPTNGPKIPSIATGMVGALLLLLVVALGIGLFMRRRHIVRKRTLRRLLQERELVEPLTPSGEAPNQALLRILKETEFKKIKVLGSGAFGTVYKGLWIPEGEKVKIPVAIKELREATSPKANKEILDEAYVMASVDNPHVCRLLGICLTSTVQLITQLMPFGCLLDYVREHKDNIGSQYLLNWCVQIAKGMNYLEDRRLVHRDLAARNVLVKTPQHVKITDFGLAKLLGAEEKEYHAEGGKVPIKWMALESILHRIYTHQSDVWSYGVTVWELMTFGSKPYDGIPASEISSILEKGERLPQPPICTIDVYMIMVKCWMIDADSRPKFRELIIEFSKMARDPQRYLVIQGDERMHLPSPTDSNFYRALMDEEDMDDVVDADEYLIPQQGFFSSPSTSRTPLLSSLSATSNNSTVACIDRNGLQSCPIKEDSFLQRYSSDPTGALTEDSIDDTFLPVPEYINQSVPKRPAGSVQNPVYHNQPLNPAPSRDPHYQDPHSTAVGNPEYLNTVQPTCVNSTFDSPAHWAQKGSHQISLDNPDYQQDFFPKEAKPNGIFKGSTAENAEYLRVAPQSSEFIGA

Chain of Macrophage colony-stimulating factor 1 receptor (P07333 whole entry, the tested form may be a part): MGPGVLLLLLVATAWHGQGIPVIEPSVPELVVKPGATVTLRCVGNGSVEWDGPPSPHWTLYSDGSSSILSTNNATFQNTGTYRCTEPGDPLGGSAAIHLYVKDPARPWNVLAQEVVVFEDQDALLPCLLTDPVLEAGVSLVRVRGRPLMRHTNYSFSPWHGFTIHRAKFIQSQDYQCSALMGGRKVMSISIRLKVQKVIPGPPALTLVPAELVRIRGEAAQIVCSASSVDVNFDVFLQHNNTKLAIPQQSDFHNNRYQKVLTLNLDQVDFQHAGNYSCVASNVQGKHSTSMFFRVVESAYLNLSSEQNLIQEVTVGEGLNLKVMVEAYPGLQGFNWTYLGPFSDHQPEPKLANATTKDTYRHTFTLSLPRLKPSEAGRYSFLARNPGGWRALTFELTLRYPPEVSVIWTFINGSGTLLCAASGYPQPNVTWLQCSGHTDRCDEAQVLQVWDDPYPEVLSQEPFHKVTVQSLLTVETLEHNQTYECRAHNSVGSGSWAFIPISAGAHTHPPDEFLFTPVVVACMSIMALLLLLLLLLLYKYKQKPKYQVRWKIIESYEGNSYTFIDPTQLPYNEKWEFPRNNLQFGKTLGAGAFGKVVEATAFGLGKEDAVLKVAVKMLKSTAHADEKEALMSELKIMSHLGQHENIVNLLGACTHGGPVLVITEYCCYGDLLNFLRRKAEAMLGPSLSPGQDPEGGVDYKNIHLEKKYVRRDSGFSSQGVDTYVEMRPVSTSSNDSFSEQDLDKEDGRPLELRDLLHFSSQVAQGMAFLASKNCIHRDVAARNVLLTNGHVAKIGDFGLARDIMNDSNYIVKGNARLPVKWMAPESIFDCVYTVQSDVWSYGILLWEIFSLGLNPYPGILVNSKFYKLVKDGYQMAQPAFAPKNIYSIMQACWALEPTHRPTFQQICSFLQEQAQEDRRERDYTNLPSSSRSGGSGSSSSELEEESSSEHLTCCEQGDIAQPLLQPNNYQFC

| IC50 [1] [nM] | IC50 [2] [nM] | Structure (SMILES) |
| --- | --- | --- |
| 6.8 | 296 | CCC(=O)N1CC[C@H](N2C(=O)N(c3cc(OC)ccc3F)Cc3cnc(Nc4ccc(N5CCC6(CCN(C)C6)C5)c(C)c4)nc32)C1 (stereo not given in full) |
| 41.2 | 467 | CCC(=O)N1CC[C@H](N2C(=O)N(c3cc(OC)ccc3F)Cc3cnc(Nc4ccc(N5CCCCC5)c(C)c4)nc32)C1 |
| 3.4 | 302 | CCC(=O)N1CC[C@H](N2C(=O)N(c3cc(OC)ccc3F)Cc3cnc(Nc4ccc(N5CCN(C6COC6)CC5)c(C)c4)nc32)C1 |
| 28 | 257 | CCC(=O)N1CC[C@H](N2C(=O)N(c3cccc(OC(F)F)c3)Cc3cnc(Nc4ccc(N5CCN(C)CC5)c(C)c4)nc32)C1 |
| 151 | 889 | CCC(=O)N1CC[C@H](N2C(=O)N(c3cccc(OC(F)(F)F)c3)Cc3cnc(Nc4ccc(N5CCN(C)CC5)c(C)c4)nc32)C1 |
| 30 | 0.5 | C=CC(=O)N1CC[C@H](N2C(=O)N(c3ccccc3Cl)Cc3cnc(Nc4ccc(N5CCN(C)CC5)c(C)c4)nc32)C1 |
| 16.4 | 365 | CCC(=O)N1CC[C@H](N2C(=O)N(c3cccc(C)c3)Cc3cnc(Nc4ccc(N5CCN(C)CC5)c(C)c4)nc32)C1 |
| 30.6 | 24.9 | Cc1cc(Nc2ncc3c(n2)N([C@H]2CCN(C(=O)C4CCCCC4)C2)C(=O)N(c2ccccc2Cl)C3)ccc1N1CCN(C)CC1 |
| 20.9 | 23.4 | CCC(=O)N1CC[C@@H](N2C(=O)N(c3ccccc3Cl)Cc3cnc(Nc4ccc(N5CCN(C)CC5)c(C)c4)nc32)C1 |
| 4.9 | 209 | CCC(=O)N1CC[C@H](N2C(=O)N(c3cc(OC)ccc3F)Cc3cnc(Nc4ccc(N5CCCN(C)CC5)c(C)c4)nc32)C1 |
| 7.2 | 715 | CCC(=O)N1CC[C@H](N2C(=O)N(c3cc(OC)ccc3F)Cc3cnc(Nc4ccc(N5CCN(C)[C@@H](C)C5)c(C)c4)nc32)C1 |
| 25.9 | 148 | CCC(=O)N1CC[C@H](N2C(=O)N(c3cc(OC)ccc3F)Cc3cnc(Nc4ccc(N5CCN(C(C)=O)CC5)c(C)c4)nc32)C1 |
| 20.6 | 377 | CCC(=O)N1CC[C@H](N2C(=O)N(c3ccc(C)cc3)Cc3cnc(Nc4ccc(N5CCN(C)CC5)c(C)c4)nc32)C1 |
| 28.4 | 25.5 | Cc1cc(Nc2ncc3c(n2)N([C@H]2CCN(C(=O)C4CCCC4)C2)C(=O)N(c2ccccc2Cl)C3)ccc1N1CCN(C)CC1 |
| 4.7 | 286 | CCC(=O)N1CC[C@H](N2C(=O)N(c3cc(OC)ccc3F)Cc3cnc(Nc4ccc(N5CCC(N(C)C)CC5)c(C)c4)nc32)C1 |
| 20.7 | 28.7 | Cc1cc(Nc2ncc3c(n2)N([C@H]2CCN(C(=O)C4CC4)C2)C(=O)N(c2ccccc2Cl)C3)ccc1N1CCN(C)CC1 |
| 14.8 | 383 | CCC(=O)N1CC[C@H](N2C(=O)N(c3ccc(Cl)cc3)Cc3cnc(Nc4ccc(N5CCN(C)CC5)c(C)c4)nc32)C1 |
| 13.2 | 144 | CCC(=O)N1CC[C@H](N2C(=O)N(c3cccc(Cl)c3)Cc3cnc(Nc4ccc(N5CCN(C)CC5)c(C)c4)nc32)C1 |
| 20 | 7 | Cc1cc(Nc2ncc3c(n2)N([C@H]2CCN(C(=O)CO)C2)C(=O)N(c2ccccc2Cl)C3)ccc1N1CCN(C)CC1 |
| 7.8 | 888 | CCC(=O)N1CC[C@H](N2C(=O)N(c3cc(OC)ccc3F)Cc3cnc(Nc4ccc(N5C[C@@H](C)N(C)[C@@H](C)C5)c(C)c4)nc32)C1 |
| 6.7 | 8.5 | Cc1cc(Nc2ncc3c(n2)N([C@H]2CCN(C(=O)C(C)C)C2)C(=O)N(c2ccccc2Cl)C3)ccc1N1CCN(C)CC1 |
| 15.2 | 35.8 | CCC(=O)N1CC[C@H](N2C(=O)N(c3cccc(F)c3)Cc3cnc(Nc4ccc(N5CCN(C)CC5)c(C)c4)nc32)C1 |

| IC50 [1] [nM] | IC50 [2] [nM] | Structure (SMILES) |
| --- | --- | --- |
| 18.1 | 71.6 | CCC(=O)N1CC[C@H](N2C(=O)N(c3ccc(F)cc3)Cc3cnc(Nc4ccc(N5CCN(C)CC5)c(C)c4)nc32)C1 |
| 5.5 | 12.1 | CC(=O)N1CC[C@H](N2C(=O)N(c3ccccc3Cl)Cc3cnc(Nc4ccc(N5CCN(C)CC5)c(C)c4)nc32)C1 |
| 6.5 | 218 | CCC(=O)N1CC[C@H](N2C(=O)N(c3cc(OC)ccc3F)Cc3cnc(Nc4ccc(N5CC6(CCN(C)CC6)C5)c(C)c4)nc32)C1 |
| 10.3 | 1300 | CCC(=O)N1CC[C@H](N2C(=O)N(c3cc(OC)ccc3F)Cc3cnc(Nc4ccc(N(C)CCN(C)C)c(C)c4)nc32)C1 |
| 30.4 | 1600 | CCC(=O)N1CC[C@H](N2C(=O)N(c3cc(OC)ccc3F)Cc3cnc(Nc4ccc(N5CCN(C)CC5)cc4OC)nc32)C1 |
| 5.6 | 7.6 | CCC(=O)N1CC[C@H](N2C(=O)N(c3ccccc3C)Cc3cnc(Nc4ccc(N5CCN(C)CC5)c(C)c4)nc32)C1 |
| 5.8 | 153 | CCC(=O)N1CC[C@H](N2C(=O)N(c3ccc(OC)cc3)Cc3cnc(Nc4ccc(N5CCN(C)CC5)c(C)c4)nc32)C1 |
| 10 | 518 | CCC(=O)N1CC[C@H](N2C(=O)N(c3cc(OC)ccc3F)Cc3cnc(Nc4ccc(N5CCN(C)CC5)c(CC)c4)nc32)C1 |
| 5.8 | 600 | CCC(=O)N1CC[C@H](N2C(=O)N(c3cc(OC)ccc3F)Cc3cnc(Nc4ccc(N5CCN(C)CC5)c(OC)c4)nc32)C1 |
| 25.8 | 365 | CCC(=O)N1CC[C@H](N2C(=O)N(c3cc(OC)ccc3F)Cc3cnc(Nc4ccc(N5CCN(C)CC5)c(C(C)C)c4)nc32)C1 |
| 17.1 | 1300 | CCC(=O)N1CC[C@H](N2C(=O)N(c3cc(OC)ccc3F)Cc3cnc(Nc4ccc(N5CCN(C)CC5)c(F)c4)nc32)C1 |
| 5 | 15.7 | CCC(=O)N1CC[C@H](N2C(=O)N(c3ccccc3Cl)Cc3cnc(Nc4ccc(N5CCN(C)CC5)c(C)c4)nc32)C1 |
| 6.2 | 224 | CCC(=O)N1CC[C@H](N2C(=O)N(c3cc(OC)ccc3F)Cc3cnc(Nc4ccc(N5CCC6(CCN(C)CC6)CC5)c(C)c4)nc32)C1 |
| 10.1 | 28.9 | CCCC(=O)N1CC[C@H](N2C(=O)N(c3ccccc3Cl)Cc3cnc(Nc4ccc(N5CCN(C)CC5)c(C)c4)nc32)C1 |
| 20.1 | 29.4 | Cc1cc(Nc2ncc3c(n2)N([C@H]2CCN(C(=O)C(C)(C)C)C2)C(=O)N(c2ccccc2Cl)C3)ccc1N1CCN(C)CC1 |
| 7 | 216 | CCC(=O)N1CC[C@H](N2C(=O)N(c3cc(OC)ccc3F)Cc3cnc(Nc4ccc(N5C[C@H]6CN(C)C[C@H]6C5)c(C)c4)nc32)C1 |
| 20.2 | 2500 | CCC(=O)N1CC[C@H](N2C(=O)N(c3cc(OC)ccc3F)Cc3cnc(Nc4ccc(N5CCN(C)CC5)cc4C)nc32)C1 |
| 5.1 | 27.4 | CCC(=O)N1CC[C@H](N2C(=O)N(c3ccccc3OC)Cc3cnc(Nc4ccc(N5CCN(C)CC5)c(C)c4)nc32)C1 |
| 14.8 | 1200 | CCC(=O)N1CC[C@H](N2C(=O)N(c3cc(OC)ccc3F)Cc3cnc(Nc4ccc(N5CCN(C)CC5)c(Cl)c4)nc32)C1 |
| 10.3 | 22.2 | Cc1cc(Nc2ncc3c(n2)N([C@H]2CCN(C(=O)CC(C)C)C2)C(=O)N(c2ccccc2Cl)C3)ccc1N1CCN(C)CC1 |
| – | > 10000 | FC(F)(F)c1ccc(CNc2ccc(Cc3c[nH]c4ncc(Cl)cc34)cn2)cn1 [PEXIDARTINIB] |
